In brackets after ≈: the same amount, converted by molar mass.
Key:
[1] = Selectivity index, ratio of MCC for African green monkey Vero cells to EC50 for Human coxsackievirus B4 infected in African green monkey Vero cells; format: toxicity
[2] = Selectivity index, ratio of MCC for human HeLa cells to EC50 for Respiratory syncytial virus infected in human HeLa cells; format: toxicity, cell-based
Outline: (§1)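 HeLa cells infected concurrently with addition of serial compound dilutions, 3–6 days at 37 °C. CPE inhibition scored microscopically for EC50; MCC from minimal alteration of cell morphology by microscopy; index = MCC divided by EC50.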

[3] = Cytotoxicity against cat CRFK cells assessed as reduction in cell viability incubated for 3 to 6 days by MTS assay; format: cell-based, Felis catus; details: crfk, time 3-6 day
Outline: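 CRFK or MT4 cells were exposed to serial compound dilutions alongside the antiviral assays for 3–6 days at 37 °C.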

Coxsackievirus B4 [4] = experiment: Antiviral activity against Human coxsackievirus B4 infected in human HeLa cells assessed as reduction in virus-induced cytopathic effect incubated for 3 to 6 days by light microscopic analysis; format: functional, organism-based; details: Enterovirus B
Outline: (§2)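 CPE reduction assay: virus and serial compound dilutions added together to subconfluent HeLa (vesicular stomatitis, Coxsackie B4, respiratory syncytial) or Vero (Coxsackie B4, Sindbis, Punta Toro) cultures. Incubated 3–6 days at 37 °C. […] Mean ± SEM of three independent tests.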

Influenza B virus = experiment: Antiviral activity against influenza B virus infected in dog MDCK cells assessed as reduction in virus-induced cytopathic effect incubated for 3 to 6 days by light microscopic analysis; format: functional, organism-based
Outline: (§3)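 MDCK cells, subconfluent, received influenza A or B virus together with serial compound dilutions. Incubated 3–6 days at 35 °C.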

[5] = system: Vesicular stomatitis virus; experiment: Antiviral activity against Vesicular stomatitis virus infected in human HeLa cells assessed as reduction in virus-induced cytopathic effect incubated for 3 to 6 days by light microscopic analysis; format: functional, organism-based
Outline: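 CPE reduction assay: virus and serial compound dilutions added together to subconfluent HeLa (vesicular stomatitis, Coxsackie B4, respiratory syncytial) or Vero (Coxsackie B4, Sindbis, Punta Toro) cultures. Incubated 3–6 days at 37 °C. Mean ± SEM of three independent tests.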

Felid alphaherpesvirus 1 = experiment: Antiviral activity against Feline herpesvirus infected in cat CRFK cells assessed as reduction in virus-induced cytopathic effect incubated for 3 to 6 days by light microscopic analysis; format: functional, organism-based; details: Felid alphaherpesvirus 1, CRFK
[6] = Selectivity index, ratio of MCC for human HeLa cells to EC50 for Human coxsackievirus B4 infected in human HeLa cells; format: toxicity, cell-based; outline: as §1
Punta Toro virus = experiment: Antiviral activity against Punta Toro virus infected in African green monkey Vero cells assessed as reduction in virus-induced cytopathic effect incubated for 3 to 6 days by light microscopic analysis; format: functional, organism-based; outline: as §2
Vaccinia virus = experiment: Antiviral activity against Vaccinia virus infected in human HEL cells assessed as reduction in virus-induced cytopathic effect incubated for 3 to 6 days by light microscopic analysis; format: functional, organism-based; details: Orthopoxvirus vaccinia
[7] = Cytotoxicity against dog MDCK cells assessed as changes in cell morphology incubated for 3 to 6 days by light microscopy; format: cell-based, Canis lupus familiaris; details: time 3-6 day
[8] = Cytotoxicity against African green monkey Vero cells assessed as changes in cell morphology incubated for 3 to 6 days by light microscopy; format: cell-based; details: chlorocebus sabaeus, time 3-6 day
Outline: (§4)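 Uninfected subconfluent cells (Vero or HeLa, as named) exposed to serial compound dilutions in parallel with the CPE assays, 37 °C, 3–6 days. Cell morphology examined by light microscopy; MCC = minimal concentration causing microscopically detectable changes in morphology.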

[9] = system: Mammalian orthoreovirus 1; experiment: Antiviral activity against Mammalian orthoreovirus 1 infected in African green monkey Vero cells assessed as reduction in virus-induced cytopathic effect incubated for 3 to 6 days by light microscopic analysis; format: functional, organism-based; details: Mammalian orthoreovirus 1, Vero
[10] = Cytotoxicity against human HeLa cells assessed as changes in cell morphology incubated for 3 to 6 days by light microscopic analysis; format: cell-based; details: time 3-6 day; outline: as §4
[11] = system: Human immunodeficiency virus 1; experiment: Antiviral activity against Human immunodeficiency virus 1 infected in human MT4 cells assessed as reduction in virus-induced cytopathic effect incubated for 3 to 6 days by light microscopic analysis; format: functional, organism-based; details: Human immunodeficiency virus 1, MT4
[12] = system: Human immunodeficiency virus 2; experiment: Antiviral activity against Human immunodeficiency virus 2 infected in human MT4 cells assessed as reduction in virus-induced cytopathic effect incubated for 3 to 6 days by light microscopic analysis; format: functional, organism-based; details: Human immunodeficiency virus 2, MT4
[13] = Selectivity index, ratio of MCC for African green monkey Vero cells to EC50 for Sindbis virus infected in African green monkey Vero cells; format: toxicity
[14] = Cytotoxicity against human HEL cells assessed as changes in cell morphology incubated for 3 to 6 days by light microscopy; format: cell-based; details: time 3-6 day
Outline: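 Human embryonic lung fibroblasts incubated with serial compound dilutions alongside the antiviral assays, 37 °C, 3–6 days. Morphology inspected by light microscopy; minimal cytotoxic concentration taken as lowest concentration giving minimal morphological change.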

Coxsackievirus B4 [15] = experiment: Antiviral activity against Human coxsackievirus B4 infected in African green monkey Vero cells assessed as reduction in virus-induced cytopathic effect incubated for 3 to 6 days by light microscopic analysis; format: functional, organism-based; details: Enterovirus B; outline: as §2
Human respirovirus 3 = experiment: Antiviral activity against Human parainfluenza virus 3 infected in African green monkey Vero cells assessed as reduction in virus-induced cytopathic effect incubated for 3 to 6 days by light microscopic analysis; format: functional, organism-based; details: Human respirovirus 3, Vero
Human alphaherpesvirus 2 = experiment: Antiviral activity against Herpes simplex virus 2 infected in human HEL cells assessed as reduction in virus-induced cytopathic effect incubated for 3 to 6 days by light microscopic analysis; format: functional, cell-based; details: Human alphaherpesvirus 2, HEL
Sindbis virus = experiment: Antiviral activity against Sindbis virus infected in African green monkey Vero cells assessed as reduction in virus-induced cytopathic effect incubated for 3 to 6 days by light microscopic analysis; format: functional, organism-based; outline: as §2
[16] = system: Respiratory syncytial virus; experiment: Antiviral activity against Respiratory syncytial virus infected in human HeLa cells assessed as reduction in virus-induced cytopathic effect incubated for 3 to 6 days by light microscopic analysis; format: functional, organism-based; outline: as §2
Feline coronavirus = experiment: Antiviral activity against Feline coronavirus infected in cat CRFK cells assessed as reduction in virus-induced cytopathic effect incubated for 3 to 6 days by light microscopic analysis; format: functional, organism-based; details: Alphacoronavirus 1, CRFK
Human alphaherpesvirus 1 = experiment: Antiviral activity against Herpes simplex virus 1 infected in human HEL cells assessed as reduction in virus-induced cytopathic effect incubated for 3 to 6 days by light microscopic analysis; format: functional, cell-based; details: Human alphaherpesvirus 1, HEL
Influenza A virus = experiment: Antiviral activity against influenza A virus infected in dog MDCK cells assessed as reduction in virus-induced cytopathic effect incubated for 3 to 6 days by light microscopic analysis; format: functional, organism-based; details: Influenza A virus, MDCK; outline: as §3

C=CCNC(=S)NNC(=O)c1[nH]c2ccc(F)cc2c1-c1ccccc1
selectivity ratio [1]: 10
selectivity ratio [2]: ≥ 5
CC50 [3]: 8.6 µg/mL (≈ 23.3 µM)
EC50 (Coxsackievirus B4 [4]): 1.5 µg/mL (≈ 4.07 µM)
EC50 (Influenza B virus): > 100 µg/mL
EC50 [5]: > 100 µg/mL
EC50 (Felid alphaherpesvirus 1): > 100 µg/mL
selectivity ratio [6]: 13
EC50 (Punta Toro virus): > 100 µg/mL
EC50 (Vaccinia virus): > 100 µg/mL
MCC [7]: 4 µg/mL
MCC [8]: 20 µg/mL
EC50 [9]: > 100 µg/mL
MCC [10]: 20 µg/mL
EC50 [11]: > 100 µg/mL
EC50 [12]: > 100 µg/mL
selectivity ratio [13]: ≥ 5
MCC [14]: 20 µg/mL
EC50 (Coxsackievirus B4 [15]): 2 µg/mL (≈ 5.43 µM)
EC50 (Human respirovirus 3): > 100 µg/mL
EC50 (Human alphaherpesvirus 2): > 100 µg/mL
EC50 (Sindbis virus): ≥ 4 µg/mL
EC50 [16]: ≥ 4 µg/mL
EC50 (Feline coronavirus): > 100 µg/mL
EC50 (Human alphaherpesvirus 1): > 100 µg/mL
EC50 (Influenza A virus): > 100 µg/mL

From ChEMBL document CHEMBL4715693, “Synthesis and antiviral properties of novel indole-based thiosemicarbazides and 4-thiazolidinones” (Bioorg Med Chem, 2016)
